Test results as given in PMC8927994 (iScience, 2022).
Where two headings read alike, the source gives them in different places.

Columns and labels:
SHP2 protein [1] = details: esophageal cancer KYSE520 cells; ref Wang et al., 2021; cited from earlier work
SHP2 protein [2] = details: acute myeloid leukemia MV4;11 cells; ref Wang et al., 2021; cited from earlier work
[3] = tested on: imiquimod-induced psoriasis model mice; test: IMQ-induced psoriasis-like mouse model; assay type: in vivo
PTP1B = target: T1, PTP1B (Homo sapiens, UniProt P18031); test: PTP1B enzyme activity assay; assay type: biochemical; details: read-out: IC50 PTP1B, DiFMUP substrate
T1 sequence (P18031 1-435): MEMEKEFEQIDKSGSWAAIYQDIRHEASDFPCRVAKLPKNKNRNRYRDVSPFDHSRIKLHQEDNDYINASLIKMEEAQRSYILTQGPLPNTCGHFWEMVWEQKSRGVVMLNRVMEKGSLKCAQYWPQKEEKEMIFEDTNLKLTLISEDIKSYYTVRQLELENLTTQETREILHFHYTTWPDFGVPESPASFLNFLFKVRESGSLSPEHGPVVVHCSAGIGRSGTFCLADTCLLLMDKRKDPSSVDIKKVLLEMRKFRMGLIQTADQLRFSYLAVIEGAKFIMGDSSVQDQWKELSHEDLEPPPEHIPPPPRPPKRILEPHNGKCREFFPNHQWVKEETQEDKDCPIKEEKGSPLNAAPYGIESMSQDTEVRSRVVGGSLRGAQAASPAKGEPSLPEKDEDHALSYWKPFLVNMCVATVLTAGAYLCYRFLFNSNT
Outline: (§1)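 In-house expressed recombinant enzyme, purified by gel filtration, at the same conditions as the SHP2 assay but without IRS1 activating peptide. Test compound at 0.001–100 μM is preincubated with enzyme for 30–60 min at 25°C. DiFMUP is then added for 30 min at 25°C, and the reaction is quenched with bpV(Phen). Fluorescence is read at ex 340/em 450 nm, and IC50 comes from the dose-response curve.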

SHP1 = SHP1 (Homo sapiens, UniProt P29350); test: SHP1 enzyme activity assay; assay type: biochemical; details: read-out: IC50 SHP1, DiFMUP substrate
Chain of SHP1 (P29350 whole entry): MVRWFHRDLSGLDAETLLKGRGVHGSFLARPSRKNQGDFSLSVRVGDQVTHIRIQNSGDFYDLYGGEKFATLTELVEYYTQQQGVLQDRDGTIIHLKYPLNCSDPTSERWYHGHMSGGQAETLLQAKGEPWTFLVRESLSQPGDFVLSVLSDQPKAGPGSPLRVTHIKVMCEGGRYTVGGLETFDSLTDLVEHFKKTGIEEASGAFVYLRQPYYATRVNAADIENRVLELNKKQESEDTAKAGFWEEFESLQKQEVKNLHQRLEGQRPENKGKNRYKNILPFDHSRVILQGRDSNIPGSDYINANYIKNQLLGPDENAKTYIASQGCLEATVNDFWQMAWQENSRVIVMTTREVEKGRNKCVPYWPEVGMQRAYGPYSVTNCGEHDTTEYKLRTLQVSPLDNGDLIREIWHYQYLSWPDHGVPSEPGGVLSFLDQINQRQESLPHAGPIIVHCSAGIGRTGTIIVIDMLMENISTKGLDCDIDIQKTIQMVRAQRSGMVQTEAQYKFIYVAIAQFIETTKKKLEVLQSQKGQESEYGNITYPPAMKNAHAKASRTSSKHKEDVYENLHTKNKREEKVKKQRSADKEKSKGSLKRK
Outline: as §1

[4] = tested on: bone marrow-derived macrophages (BMDMs); test: Imiquimod-induced inflammation in bone marrow-derived macrophages; assay type: cell-based, mouse
[5] = tested on: mouse peritoneal macrophages (PMs); test: Imiquimod-induced inflammation in peritoneal macrophages; assay type: cell-based
[6] = 10 μM pretreated 3 h, 5 μM IMQ 1 h

Compound: Cc1ncsc1-c1ccc([C@H](C)NC(=O)[C@@H]2C[C@@H](O)CN2C(=O)[C@@H](NC(=O)CCCCCCCCN2CCN(C(=O)CCC(=O)Nc3cccc(Sc4ncc(N5CCC(C)(N)CC5)nc4N)c3Cl)CC2)C(C)(C)C)cc1 [SHP2-D26]
- reduction of SHP2 protein levels (SHP2 protein [1]): > 95%
- reduction of SHP2 protein levels (SHP2 protein [2]): > 95%

Compound: CC1(N)CCN(c2cnc(-c3cccc(Cl)c3Cl)c(N)n2)CC1 [SHP099]
- infiltration of inflammatory cells (HE staining of skin sections) [3]: significantly reduced
- proliferation of epidermal cells (HE staining of skin sections) [3]: effectively inhibit
- IC50 (PTP1B): > 100 µM
- IC50 (SHP1): > 100 µM
- phosphorylation levels of p-IKKα/β and p-p65 (western blot) [4, 6]: inhibited the phosphorylation levels
- gene expression levels of inflammatory factors Il23a, Il22, Il6, Tnfα, Il1b, Ptgs2 (qPCR) ([4]; pretreated 3 h, 5 μM IMQ 6 h): significantly alleviated
- phosphorylation levels of p-IKKα/β and p-p65 (western blot) [5, 6]: inhibited the phosphorylation levels
- gene expression levels of inflammatory factors Il23a, Il22, Il6, Tnfα, Il1b, Ptgs2 (qPCR) ([5]; pretreated 3 h, 5 μM IMQ 6 h): significantly alleviated
